Measured values published in ChEMBL document CHEMBL4138319, “Discovery, Synthesis, Pharmacological Profiling, and Biological Characterization of Brintonamides A-E, Novel Dual Protease and GPCR Modulators from a Marine Cyanobacterium” (J Med Chem, 2018).
pEC50, pIC50: −log10 of the molar value. The source made the active and inactive calls. The rule behind the calls is not given here. Square brackets hold non-standard residues; d marks the D form. Peptide text beside a SMILES is read from it. * marks the point of attachment. ξ: configuration not given here. X4 = CC[C@H](C)[C@@H](OC(=O)[C@H](Cc1ccccc1)N(C)C)C(=O)*; X3 = CC[C@H](C)[C@@H](OC(=O)/C=C\c1ccccc1)C(=O)*; X5 = CC[C@H](C)[C@@H](OC(=O)C#Cc1ccccc1)C(=O)*; X2 = CC[C@H](C)[C@@H](OC(=O)CCc1ccccc1)C(=O)*; Hmp(2R,3S) = CC[C@H](C)[C@@H](O)C(=O)O; dNMeF = CN[C@H](Cc1ccccc1)C(=O)O; NMeL = CN[C@@H](CC(C)C)C(=O)O; dHiv = CC(C)[C@@H](O)C(=O)O; ξD = NC(CC(=O)O)C(=O)O

Experiments:
Kallikrein-7 [1] = molecular target: T1, Kallikrein-7 (Homo sapiens, UniProt P49862); experiment: Inhibition of kallikrein 7 (unknown origin) by fluorescence assay
In short: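 Protease panel screen: 10-dose titrations, 3-fold serial dilution from 100 μM, singlet. Protease activity is followed as the time-course rise in fluorescence from a labeled peptide substrate, and the initial linear slope (signal/min) is analysed.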
Target sequence in this assay (P49862 whole entry): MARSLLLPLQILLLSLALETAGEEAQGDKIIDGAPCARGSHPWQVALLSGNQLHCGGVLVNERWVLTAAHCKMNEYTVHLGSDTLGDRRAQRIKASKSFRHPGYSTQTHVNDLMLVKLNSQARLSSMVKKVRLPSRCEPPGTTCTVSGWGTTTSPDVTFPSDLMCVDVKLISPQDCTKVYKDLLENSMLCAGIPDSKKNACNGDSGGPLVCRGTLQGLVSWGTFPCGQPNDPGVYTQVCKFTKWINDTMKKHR

[2] = molecular target: Somatostatin receptor type 3 (Homo sapiens, UniProt P32745); experiment: Antagonist activity at human SSTR3 expressed in HEK293 cells assessed as [Tyr1]-somatostatin 14-induced beta-arrestin recruitment pre-incubated for 30 mins before [Tyr1]-somatostatin 14 stimulation for 90 or 180 mins by chemiluminescence method; type: functional, cell-based
Sequence of Somatostatin receptor type 3 (P32745 whole entry): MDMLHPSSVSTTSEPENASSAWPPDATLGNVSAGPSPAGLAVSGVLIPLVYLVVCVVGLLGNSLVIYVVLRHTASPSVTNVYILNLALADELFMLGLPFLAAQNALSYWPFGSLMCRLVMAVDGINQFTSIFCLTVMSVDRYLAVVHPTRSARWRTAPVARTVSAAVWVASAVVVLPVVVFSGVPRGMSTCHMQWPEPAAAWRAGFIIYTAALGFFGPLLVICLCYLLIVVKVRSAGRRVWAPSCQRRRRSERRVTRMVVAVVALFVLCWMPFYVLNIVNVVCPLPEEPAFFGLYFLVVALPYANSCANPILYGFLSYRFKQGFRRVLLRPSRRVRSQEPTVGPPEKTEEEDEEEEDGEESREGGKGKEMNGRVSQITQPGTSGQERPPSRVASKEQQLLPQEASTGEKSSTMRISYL
In short: (§1)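 PathHunter β-arrestin complementation assay, antagonist mode. Cells co-express ProLink-tagged GPCR and enzyme-acceptor-tagged β-arrestin and are pre-incubated with sample for 30 min at 37 °C or room temperature. Dose-response: 10 points, 3-fold dilutions from 20 μM, in duplicate.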

[3] = molecular target: Atypical chemokine receptor 3 (Homo sapiens, UniProt P25106); experiment: Agonist activity at human CXCR7 expressed in CHOK1 cells assessed as induction of beta-arrestin recruitment by chemiluminescence method; type: functional, cell-based
Sequence of Atypical chemokine receptor 3 (P25106 whole entry, the tested form may be a part): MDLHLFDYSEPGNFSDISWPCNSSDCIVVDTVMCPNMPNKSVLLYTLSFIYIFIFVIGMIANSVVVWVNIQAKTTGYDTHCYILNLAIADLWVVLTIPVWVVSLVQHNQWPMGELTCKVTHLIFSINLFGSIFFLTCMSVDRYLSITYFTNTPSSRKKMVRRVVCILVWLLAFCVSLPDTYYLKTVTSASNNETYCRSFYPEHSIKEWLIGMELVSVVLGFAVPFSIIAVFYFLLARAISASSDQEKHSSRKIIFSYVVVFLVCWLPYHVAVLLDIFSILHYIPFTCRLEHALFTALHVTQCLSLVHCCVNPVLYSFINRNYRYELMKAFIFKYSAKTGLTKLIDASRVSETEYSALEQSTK
In short: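 PathHunter β-arrestin enzyme-fragment complementation assay in cells stably co-expressing ProLink-tagged GPCR and enzyme-acceptor-tagged β-arrestin. Sample is added to cells and incubated 90 or 180 min at 37 °C or room temperature, with 1% final vehicle. Detection reagent is added for 1 h at room temperature and chemiluminescence is read. % activity is taken relative to vehicle and maximal control ligand. Dose-response: 10 points, 3-fold dilutions from 20 μM, in duplicate.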

MDA-MB-231 [4] = experiment: Antiproliferative activity against human MDA-MB-231 cells after 48 hrs by MTT assay; type: functional, cell-based; settings: for pIC50: Homo sapiens, MDA-MB-231, 48 h, read-out: IC50; for IC50: mda-mb-231
In short: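 MDA-MB-231 cells are grown in DMEM with 10% FBS and seeded at 10,000 cells/well for 24 h. Cells are then exposed to graded compound concentrations or DMSO for 48 h. Viability is measured by MTT.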

[5] = molecular target: T2, C-C chemokine receptor type 10 (Homo sapiens, UniProt P46092); experiment: Antagonist activity at human CCR10 expressed in human U2OS cells assessed as inhibition of CCL27-induced beta-arrestin recruitment pre-incubated for 30 mins before CCL27 stimulation for 90 or 180 mins by chemiluminescence method; type: functional, cell-based; in short: as §1
T2 sequence (P46092 whole entry): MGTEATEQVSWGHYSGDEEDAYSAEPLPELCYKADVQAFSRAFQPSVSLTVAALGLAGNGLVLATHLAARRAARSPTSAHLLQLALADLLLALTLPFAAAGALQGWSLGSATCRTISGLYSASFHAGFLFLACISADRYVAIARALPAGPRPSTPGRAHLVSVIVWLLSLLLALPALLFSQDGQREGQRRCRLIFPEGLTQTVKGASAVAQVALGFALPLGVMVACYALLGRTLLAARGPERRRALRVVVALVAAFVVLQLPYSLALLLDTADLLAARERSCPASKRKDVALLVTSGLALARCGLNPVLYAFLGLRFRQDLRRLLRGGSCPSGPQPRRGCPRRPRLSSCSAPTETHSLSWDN

Oxytocin receptor = molecular target: T3, Oxytocin receptor (Homo sapiens, UniProt P30559); experiment: Antagonist activity at human OXTR expressed in CHOK1 cells assessed as oxytocin-induced beta-arrestin recruitment pre-incubated for 30 mins before oxytocin stimulation for 90 or 180 mins by chemiluminescence method; type: functional, cell-based; in short: as §1
T3 sequence (P30559 whole entry): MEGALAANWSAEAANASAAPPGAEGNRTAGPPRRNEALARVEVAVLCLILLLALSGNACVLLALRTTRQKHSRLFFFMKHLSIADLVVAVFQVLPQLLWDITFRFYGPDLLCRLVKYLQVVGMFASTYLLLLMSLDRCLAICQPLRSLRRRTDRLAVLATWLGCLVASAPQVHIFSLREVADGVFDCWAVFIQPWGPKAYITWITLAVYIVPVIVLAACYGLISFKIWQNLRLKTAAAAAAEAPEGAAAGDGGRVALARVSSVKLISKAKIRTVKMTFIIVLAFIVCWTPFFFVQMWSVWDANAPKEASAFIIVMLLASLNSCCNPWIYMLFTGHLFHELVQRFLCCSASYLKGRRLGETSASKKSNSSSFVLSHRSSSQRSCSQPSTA

Substance-K receptor = molecular target: T4, Substance-K receptor (Homo sapiens, UniProt P21452); experiment: Antagonist activity at human TACR2 expressed in CHOK1 cells assessed as substance P-induced beta-arrestin recruitment pre-incubated for 30 mins before substance P stimulation for 90 or 180 mins by chemiluminescence method; type: functional, cell-based; in short: as §1
T4 sequence (P21452 whole entry): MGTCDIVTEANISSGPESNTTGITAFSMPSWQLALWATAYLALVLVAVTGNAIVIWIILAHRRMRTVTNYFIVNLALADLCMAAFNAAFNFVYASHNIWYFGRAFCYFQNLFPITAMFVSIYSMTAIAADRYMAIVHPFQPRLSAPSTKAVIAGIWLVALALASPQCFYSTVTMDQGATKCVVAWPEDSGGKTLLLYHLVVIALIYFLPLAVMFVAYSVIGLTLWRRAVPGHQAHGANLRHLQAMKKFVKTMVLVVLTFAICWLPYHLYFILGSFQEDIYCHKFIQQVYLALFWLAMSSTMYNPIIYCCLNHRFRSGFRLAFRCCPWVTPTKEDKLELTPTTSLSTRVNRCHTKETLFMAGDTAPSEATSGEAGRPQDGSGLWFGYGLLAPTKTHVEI

Kallikrein-7 [6] = molecular target: T1, Kallikrein-7; experiment: Inhibition of kallikrein 7 (unknown origin) using fluorescently labeled peptide substrate by fluorescence assay
In short: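 KLK7 follow-up: 10-dose titrations, 3-fold serial dilution from 100 μM, in duplicate, with gabexate mesylate as positive control. Fluorescence from the labeled peptide substrate is monitored over time, and the initial linear slope (signal/min) is used to derive IC50.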
Target sequence in this assay (P49862 30-253 limits assumed): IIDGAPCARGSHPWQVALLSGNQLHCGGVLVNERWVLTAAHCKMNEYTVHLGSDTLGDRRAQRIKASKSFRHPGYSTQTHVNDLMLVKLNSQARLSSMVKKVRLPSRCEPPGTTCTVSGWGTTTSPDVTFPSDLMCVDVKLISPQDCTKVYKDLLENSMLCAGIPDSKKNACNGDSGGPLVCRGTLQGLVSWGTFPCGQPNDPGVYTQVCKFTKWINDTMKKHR

Chymase = molecular target: T5, Chymase (Homo sapiens, UniProt P23946); experiment: Inhibition of chymase (unknown origin) by fluorescence assay
T5 sequence (P23946 whole entry): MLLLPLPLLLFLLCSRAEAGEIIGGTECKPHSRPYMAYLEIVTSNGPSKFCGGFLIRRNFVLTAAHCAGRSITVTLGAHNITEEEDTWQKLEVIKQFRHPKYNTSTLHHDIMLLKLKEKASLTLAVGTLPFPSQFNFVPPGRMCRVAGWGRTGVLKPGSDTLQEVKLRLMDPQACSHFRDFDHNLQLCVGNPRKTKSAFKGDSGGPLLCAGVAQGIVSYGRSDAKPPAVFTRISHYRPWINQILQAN
In short: (§2)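 Activity followed as a time course of rising fluorescence from a fluorescently labelled peptide substrate. The initial linear slope (signal/min) was used.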

[7] = Inhibition of chymotrypsin (unknown origin) by fluorescence assay; set-up: species or system Homo sapiens
MDA-MB-231 [8] = experiment: Antiproliferative activity against human MDA-MB-231 cells assessed as reduction in cell viability at 100 uM after 48 hrs by MTT assay; type: functional
In short: (§3)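 MDA-MB-231 cells seeded at 10,000 cells/well in DMEM with 10% FBS and left 24 h, then exposed to compound or DMSO solvent control for 48 h. Viability read by MTT, compared with solvent control.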

MDA-MB-231 [9] = experiment: Antiproliferative activity against human MDA-MB-231 cells assessed as reduction in cell viability at 32 uM after 48 hrs by MTT assay; type: functional; in short: as §3
Kallikrein-7 [10] = molecular target: T1, Kallikrein-7; experiment: Mixed type inhibition of kallikrein 7 (unknown origin) using fluorescently labeled peptide substrate by fluorescence assay based Michaelis-Menten kinetic plot analysis
Target sequence in this assay (P49862 30-253 limits assumed): as the sequence (P49862 30-253 limits assumed) above

Caspase-14 = molecular target: T6, Caspase-14 (Homo sapiens, UniProt P31944); experiment: Inhibition of human caspase 14 using Ac-WEHD-AMC fluorogenic peptide as substrate by fluorescence assay; in short: as §2
T6 sequence (P31944 whole entry): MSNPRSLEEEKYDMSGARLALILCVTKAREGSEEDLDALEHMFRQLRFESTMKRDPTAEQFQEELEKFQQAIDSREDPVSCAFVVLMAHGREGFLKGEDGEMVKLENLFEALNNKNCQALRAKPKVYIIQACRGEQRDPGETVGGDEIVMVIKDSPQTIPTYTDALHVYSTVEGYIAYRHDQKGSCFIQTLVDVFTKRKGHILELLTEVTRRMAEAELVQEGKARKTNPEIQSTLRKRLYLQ

MDA-MB-231 [11] = experiment: Antimigratory activity against human MDA-MB-231 cells at 10 uM after 48 hrs by transwell migration assay relative to control; type: functional

| Compound | pIC50 (Kallikrein-7 [1]) | pIC50 [2] | pEC50 [3] | pIC50 (MDA-MB-231 [4]) | pIC50 [5] | pIC50 (Oxytocin receptor) | pIC50 (Substance-K receptor) | inhibition (Kallikrein-7 [6]) | pIC50 (Chymase) | pIC50 [7] | IC50 (MDA-MB-231 [4]) | Activity (MDA-MB-231 [8]) [%] | Activity (MDA-MB-231 [9]) [%] | inhibition (Kallikrein-7 [10]) | pIC50 (Caspase-14) | Activity (MDA-MB-231 [11]) |
| --- | --- | --- | --- | --- | --- | --- | --- | --- | --- | --- | --- | --- | --- | --- | --- | --- |
| CCOC(=O)c1ccc(OC(=O)CCCCCNC(=N)N)cc1 | 4.69 |  |  |  |  |  |  |  |  |  |  |  |  |  |  |  |
| CC[C@H](C)[C@@H](OC(=O)C#Cc1ccccc1)C(=O)N1CCC[C@H]1C(=O)NCC(=O)N(C)[C@@H](CC(C)C)C(=O)N[C@@H](C)C(=O)N(C)[C@H](Cc1ccccc1)C(=O)N1CCC[C@H]1C(=O)OC (X5-PG[NMeL]A[dNMeF]P-OMe) |  | < 4.70 | < 4.70 | 4.22 | < 4.70 | < 4.70 | < 4.70 | Active |  |  |  |  |  |  |  |  |
| CC(C)C[C@H](NC(=O)[C@@H](NC(=O)N[C@@H](Cc1ccccc1)C(=O)O)C1CCNC(=N)N1)C(=O)N[C@H](C=O)Cc1ccccc1 (some centres not stated) [CHYMOSTATIN] |  |  |  |  |  |  |  |  | 8.03 | 9.51 |  |  |  |  |  |  |
| COC(=O)[C@@H]1CCCN1C(=O)[C@@H](Cc1ccccc1)N(C)C(=O)[C@H](C)NC(=O)[C@H](CC(C)C)N(C)C(=O)CNC(=O)[C@@H]1CCCN1C(=O)[C@H](O)C(C)C (H-[dHiv]PG[NMeL]A[dNMeF]P-OMe) |  | < 4.70 | < 4.70 |  | < 4.70 | < 4.70 | < 4.70 | Active |  |  | Not Active |  |  |  |  |  |
| CC[C@H](C)[C@@H](OC(=O)[C@H](Cc1ccccc1)N(C)C)C(=O)N1CCC[C@H]1C(=O)NCC(=O)N(C)[C@@H](CC(C)C)C(=O)N[C@@H](C)C(=O)N(C)[C@H](Cc1ccccc1)C(=O)N1CCC[C@H]1C(=O)OC (X4-PG[NMeL]A[dNMeF]P-OMe) |  | 5.21 | 4.98 |  | < 4.70 | < 4.70 | 5.26 | Active |  |  |  | 50 |  |  |  |  |
| CC[C@H](C)[C@@H](OC(=O)CCc1ccccc1)C(=O)N1CCC[C@H]1C(=O)NCC(=O)N(C)[C@@H](CC(C)C)C(=O)N[C@@H](C)C(=O)N(C)[C@H](Cc1ccccc1)C(=O)N1CCC[C@H]1C(=O)OC (X2-PG[NMeL]A[dNMeF]P-OMe) |  | < 4.70 | 5.11 |  | 5.50 | 5.27 | 5.49 | Active |  |  |  |  | 50 |  |  |  |
| CC[C@H](C)[C@@H](O)C(=O)N1CCC[C@H]1C(=O)NCC(=O)N(C)[C@@H](CC(C)C)C(=O)N[C@@H](C)C(=O)N(C)[C@H](Cc1ccccc1)C(=O)N1CCC[C@H]1C(=O)OC ({Hmp(2R,3S)}-PG[NMeL]A[dNMeF]P-OMe) | 4.66 | < 4.70 | < 4.70 |  | < 4.70 | < 4.70 | < 4.70 | Active | 4.00 | 5.05 | Not Active |  |  | Active | 4.30 | inactive |
| CC[C@H](C)[C@@H](OC(=O)/C=C\c1ccccc1)C(=O)N1CCC[C@H]1C(=O)NCC(=O)N(C)[C@@H](CC(C)C)C(=O)N[C@@H](C)C(=O)N(C)[C@H](Cc1ccccc1)C(=O)N1CCC[C@H]1C(=O)OC (X3-PG[NMeL]A[dNMeF]P-OMe) |  | < 4.70 | 5.23 | 4.83 | 5.57 | 5.24 | 5.34 | Active |  |  |  |  |  |  |  |  |
| CC[C@H](C)[C@H](N)C(=O)N[C@@H](CCC(=O)O)C(=O)N[C@H](C(=O)NC(C=O)CC(=O)O)[C@@H](C)O (some centres not stated) (H-IET[ξD]-aldehyde) |  |  |  |  |  |  |  |  |  |  |  |  |  |  | 5.14 |  |
